24 compounds from ChEMBL document CHEMBL1139742, “3-(Indol-2-yl)indazoles as Chek1 kinase inhibitors: Optimization of potency and selectivity via substitution at C6” (Bioorg Med Chem Lett, 2006) can be followed below.

Test [1] has as its target T1, Serine/threonine-protein kinase Chk1 (Homo sapiens, UniProt O14757).
T1 sequence (O14757 whole entry): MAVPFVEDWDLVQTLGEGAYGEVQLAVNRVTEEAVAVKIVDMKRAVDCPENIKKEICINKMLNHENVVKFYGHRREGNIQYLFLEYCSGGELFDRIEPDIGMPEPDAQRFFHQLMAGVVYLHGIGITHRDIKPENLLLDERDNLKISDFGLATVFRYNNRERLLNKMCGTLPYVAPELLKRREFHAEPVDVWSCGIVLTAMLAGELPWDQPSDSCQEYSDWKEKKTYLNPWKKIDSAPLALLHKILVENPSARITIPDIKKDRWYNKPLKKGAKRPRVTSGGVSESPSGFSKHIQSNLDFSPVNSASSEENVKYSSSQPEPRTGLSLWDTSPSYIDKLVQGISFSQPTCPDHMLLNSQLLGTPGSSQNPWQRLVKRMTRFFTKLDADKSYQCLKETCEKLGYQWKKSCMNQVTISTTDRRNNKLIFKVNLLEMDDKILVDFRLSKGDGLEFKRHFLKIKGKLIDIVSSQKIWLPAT
Kind of test: Inhibition of Chek1.

For a further test, the system named is NCI-H1299. Description: Release of NCI-H1299 cells from DNA damage-induced cell cycle arrest by CEA. Type of test: functional, cell-based. To be noted: Homo sapiens. The essentials: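 NCI-H1299 lung carcinoma cells were arrested by 16 h camptothecin treatment, then exposed to inhibitor for a further 8 h. Escape into mitosis was read as mitosis-specific nucleolin phosphorylation in an antibody-coated bead-based assay. EC50 came from a 10-point half-log dilution series, averaged over tetraplicate determinations.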

Test [2] deals with Cyclin-dependent kinase 7 (Homo sapiens, UniProt P50613). Description: Inhibition of Cdk7.
For the next test, the species on record is Homo sapiens. Description: Selectivity for Chek1 over Cdk7.
Test [3] addresses T1, Serine/threonine-protein kinase Chk1. Description: Inhibition of autophosphorylation of Chek1 in NCI-H1299 cells. The test is classed as functional, cell-based. The procedure, abridged:
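Cyto-blot of Chek1 autophosphorylation with phospho-S296 Chek1 antibody in NCI-H1299 lung carcinoma cells. Cells incubated with inhibitor 2 h, then camptothecin added for a further 4 h. Cellular assay ATP 2.0 mM. 10-point, 3-fold dilution series. IC50 averaged over triplicate determinations.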

Chain of Cyclin-dependent kinase 7 (P50613 whole entry): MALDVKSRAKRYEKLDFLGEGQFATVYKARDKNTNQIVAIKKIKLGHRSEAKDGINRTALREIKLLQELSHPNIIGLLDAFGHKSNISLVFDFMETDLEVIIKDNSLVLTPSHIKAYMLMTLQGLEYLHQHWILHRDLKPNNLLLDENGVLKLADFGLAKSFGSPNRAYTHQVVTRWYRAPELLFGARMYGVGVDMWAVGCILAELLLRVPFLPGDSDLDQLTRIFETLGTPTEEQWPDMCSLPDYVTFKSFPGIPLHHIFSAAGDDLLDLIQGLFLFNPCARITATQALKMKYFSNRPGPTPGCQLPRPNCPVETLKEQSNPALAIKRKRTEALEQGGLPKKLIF

For the compound `CC(=O)N1CCN(Cc2ccc3[nH]c(-c4n[nH]c5ccccc45)cc3c2)CC1`, inhibition in test [1] was half-maximal at 640 nM (IC50). That is a sub-micromolar value.
For the compound `c1csc(-c2ccc3c(-c4cc5cc(CN6CCCCC6)ccc5[nH]4)n[nH]c3c2)n1`, the IC50 (usually the midpoint of a concentration-inhibition curve) in test [1] stood at 48 nM; in test [2], 4000 nM. The EC50 (as a rule, the concentration at which the effect is half-maximal) with NCI-H1299 amounted to 2000 nM. The Ratio IC50 in the test filed under Homo sapiens was found to be 83.
In the case of `c1cc2[nH]c(-c3n[nH]c4cc(-c5cn[nH]c5)ccc34)cc2cc1CN1CCOCC1`, the IC50 was determined as 10 nM in test [1] and 25 nM in test [2]. In the test on NCI-H1299, this compound displayed an EC50 above 50000 nM.
With `c1cn(-c2ccc3c(-c4cc5cc(CN6CCCCC6)ccc5[nH]4)n[nH]c3c2)nn1`, the IC50 in test [1] stood at 2.6 nM; in test [2], 57 nM. The compound also came in with an EC50 in the test with NCI-H1299 of 350 nM. For the same compound, the Ratio IC50 in the test filed under Homo sapiens is 22.
Regarding `COc1cc(-c2ccc3c(-c4cc5cc(CN6CCCCC6)ccc5[nH]4)n[nH]c3c2)ccc1O`, the IC50 is 0.25 nM in test [1] and 310 nM in test [2]. The same compound returned an EC50 in the test on NCI-H1299 of 92 nM.
Take `CN(C)C(=O)c1ccc2c(-c3cc4cc(CN5CCOCC5)ccc4[nH]3)n[nH]c2c1`: the values for the IC50 in test [1] and in test [2] were 80 nM and above 100000 nM, respectively. For the same compound, in the test with NCI-H1299, the EC50 is 4000 nM.
For `NC(=O)c1ccc2c(-c3cc4cc(CN5CCOCC5)ccc4[nH]3)n[nH]c2c1` the same measures were 12 nM, 1300 nM and 980 nM.
With `CC(=O)N1CCN(Cc2ccc3[nH]c(-c4n[nH]c5cc(Cl)ccc45)cc3c2)CC1`, in test [1], it took 120 nM to reach half-maximal inhibition (IC50).
As for `c1cnn(-c2ccc3c(-c4cc5cc(CN6CCCCC6)ccc5[nH]4)n[nH]c3c2)n1`, the IC50 in test [1] worked out at 34 nM; in test [2], 480 nM. Besides, it took 4500 nM to reach a half-maximal effect in the test with NCI-H1299 (EC50). In addition, the Ratio IC50 in the test listed under Homo sapiens was found to be 14.
As to `COC(=O)c1ccc2c(-c3cc4cc(CN5CCOCC5)ccc4[nH]3)n[nH]c2c1`, the IC50 in test [1] was found to be 62 nM; in test [2], 6500 nM. In addition, in the test on NCI-H1299, it took 1930 nM to reach a half-maximal effect (EC50).
As for `CC(=O)N1CCN(Cc2ccc3[nH]c(-c4n[nH]c5cc(-c6nnn[nH]6)ccc45)cc3c2)CC1`, the IC50 in test [1] is 2.3 nM; in test [3] it was above 10000 nM; with NCI-H1299 it was above 10000 nM.
On to `c1ccc(-c2ccc3c(-c4cc5cc(CN6CCCCC6)ccc5[nH]4)n[nH]c3c2)cc1`, for which the concentration for half-maximal inhibition (IC50) in test [1] was determined as 45 nM; in test [2], 7000 nM. In the test with NCI-H1299, this compound displayed a half-maximal effective concentration (EC50) of 5000 nM. Further, the Ratio IC50 in the test filed under Homo sapiens came out at 160.
Take `OCc1n[nH]nc1-c1ccc2c(-c3cc4cc(CN5CCCCC5)ccc4[nH]3)n[nH]c2c1`: the midpoint of the response in the test with NCI-H1299, the EC50, lay at 690 nM. Moreover, the IC50 in test [2] worked out at 56 nM. In addition, in the test listed under Homo sapiens, the Ratio IC50 stood at 190.
Consider `c1ccc2[nH]c(-c3n[nH]c4cc(-c5nnn[nH]5)ccc34)cc2c1`, for which the IC50 in test [1] was 27 nM; in test [3], above 10000 nM; with NCI-H1299, above 10000 nM.
Turning to `N#Cc1ccc2c(-c3cc4cc(CN5CCOCC5)ccc4[nH]3)n[nH]c2c1`, the IC50 in test [1] is 30 nM. The compound also had an EC50 in the test on NCI-H1299 above 50000 nM.
`c1cc2[nH]c(-c3n[nH]c4cc(-c5cnsc5)ccc34)cc2cc1CN1CCCCC1`: the IC50 in test [1] was 12 nM; in test [2], 18 nM. For the same compound, the EC50 in the test with NCI-H1299 was above 10000 nM. For the same compound, in the test filed under Homo sapiens, the Ratio IC50 stood at 1.5.
For `c1cnn(-c2ccc3c(-c4cc5cc(CN6CCCCC6)ccc5[nH]4)n[nH]c3c2)c1` the same measures were 110 nM, 2300 nM, above 10000 nM and 22.
Regarding `OCc1nn[nH]c1-c1ccc2c(-c3cc4cc(CN5CCC(F)CC5)ccc4[nH]3)n[nH]c2c1`, the IC50 was found to be 0.3 nM in test [1] and 180 nM in test [2]. This compound also displayed an EC50 with NCI-H1299 of 340 nM.
As for `c1cc(-c2ccc3c(-c4cc5cc(CN6CCOCC6)ccc5[nH]4)n[nH]c3c2)[nH]n1`, the IC50 in test [1] was found to be 59 nM; in test [2], 34 nM. In addition, in the test on NCI-H1299, the EC50 was above 50000 nM. Moreover, the Ratio IC50 in the test listed under Homo sapiens was 0.58.
Consider `CC(=O)N1CCN(Cc2ccc3[nH]c(-c4n[nH]c5cc(C#N)ccc45)cc3c2)CC1`, for which the IC50 is 17 nM in test [1], 1000 nM in test [3], above 10000 nM in the test with NCI-H1299 and 39 nM in test [2].
For the compound `Cc1cnnn1-c1ccc2c(-c3cc4cc(CN5CCCCC5)ccc4[nH]3)n[nH]c2c1`, the IC50 in test [1] was determined as 30 nM; in test [2], 420 nM. Also, in the test on NCI-H1299, the EC50 is 1400 nM. Further, the Ratio IC50 in the test listed under Homo sapiens came to 14.
In test [1], `Cn1cc(-c2ccc3c(-c4cc5cc(CN6CCOCC6)ccc5[nH]4)n[nH]c3c2)cn1` returned an IC50 of 530 nM. This counts as sub-micromolar.
Take `NCc1nn[nH]c1-c1ccc2c(-c3cc4cc(CN5CCC(F)CC5)ccc4[nH]3)n[nH]c2c1`: the IC50 in test [1] was determined as 0.11 nM; in test [2], 300 nM. Moreover, the EC50 in the test with NCI-H1299 amounted to 610 nM.
In the case of `CNC(=O)c1ccc2c(-c3cc4cc(CN5CCOCC5)ccc4[nH]3)n[nH]c2c1`, the IC50 in test [1] was determined as 13 nM; in test [2], 4900 nM. In the test with NCI-H1299, this compound registered an EC50 of 650 nM.
